The results in this text go back to ChEMBL document CHEMBL4828720, “Macrocyclic Immunoproteasome Inhibitors as a Potential Therapy for Alzheimer's Disease” (J Med Chem, 2021).

The test system of series [1] is Mus musculus. The series is described as follows: Cognitive enhancing effect in Tg2576 mouse assessed as latency to enter dark compartment at 10 mg/kg, iv administered twice weekly and measured on 7 and 8 days by step-through passive avoidance test. It is filed as functional, organism-based. The note with it: time 7-8 day. In short, it runs like this: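 Tg2576 mice (9-month-old), 10 mg/kg twice weekly for 3 weeks. Step-through passive avoidance run 48 h after the probe test. Learning trial: 0.45 mA, 3 s shock on entering the dark room. Testing trial 24 h later (day 8) without shock, timed as latency to re-enter the dark chamber from the lighted compartment. n=5; Student's t-test.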

Series [2] can be described thus: Inhibition of human 20S proteasome Y using Ac-nLPnLD-AMC as fluorogenic substrate measured every minute for 1 hr by fluorescence assay. The gist of the method:
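Preincubated 1 h with inhibitor at 3-10,000 nM (8 concentrations). Substrates at 100 μM: Ac-PAL-AMC (LMP2), Ac-nLPnLD-AMC (Y), Ac-ANW-AMC (LMP7). Ac-WLA-AMC (X) at 20 μM. AMC fluorescence (360/460 nm) read each minute for 1 h; 3 replicates.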

The subject of series [3] is Proteasome subunit beta type-9 (Canis lupus familiaris). As to the kind of experiment: Inhibition of canine 20S proteasome LMP2 activity in MDCK-II cells overexpressing ABCG2 using Ac-PAL-AMC as fluorogenic substrate by fluorescence assay.
Series [4] has as its target Proteasome subunit beta type-9 (Mus musculus) (UniProt P28076). The series is described as follows: Inhibition of LMP2 in mouse BV-2 cells.
The next series is filed under the species Homo sapiens. The series is described as follows: Selectivity index, ratio of IC50 for inhibition of human 20S proteasome LMP2 activity in human RPMI-8226 cells overexpressing ABCB1 to IC50 for inhibition of human 20S proteasome LMP2 activity in human RPMI-8226 cells. The format is cell-based. In short, it runs like this: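 Carfilzomib-resistant RPMI 8226/ABCB1 line, kept drug-free for two weeks, alongside parental RPMI 8226. Cells exposed to varying inhibitor concentrations for 72 h, n=3 per concentration. Lysates (5 μg protein, pH 8.0 Tris/EDTA/0.035% SDS buffer) read with 100 μM Ac-PAL-AMC at ex 360/em 460 nm every minute for 1 h. IC50 from curve fitting, mean ± SD.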

Series [5] can be described thus: Effect on RPE structural integrity in ICR mouse by immunostaining based confocal microscopic analysis. It is filed as ADME. The gist of the method: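 RPE collected after behavioral testing from treated Tg2576 mice and from age-matched non-transgenic ICR mice. Eyecups dissected in ice-cold PBS and retina removed. Tissue permeabilized with 0.2% Triton X-100 for 15 min, blocked with 3% BSA, then anti-β-catenin (1:100) overnight at 4 °C. Alexa 555 secondary 2 h, imaged by confocal microscopy.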

In series [6] the test system is Mus musculus. The series is described as follows: Cognitive enhancing effect in Tg2576 mouse assessed as improvement in spatial learning and memory by measuring increase in time spent in target quadrant at 10 mg/kg, iv administered twice weekly and measured after 6 days during probe trial by Morris water maze test. The format is functional, organism-based. To be noted: time 6.0 day. In short, it runs like this:
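Tg2576 mice, 9 months old, given 10 mg/kg twice weekly for 3 weeks. Morris water maze in 25 ± 1 °C water, platform hidden 1-1.5 cm below surface. Three 60-s trials a day from randomized start points for 5 days. Swim paths tracked from an overhead camera. Single probe trial on day 6 scored as time in target quadrant. n=5 treated, n=12 control on days 4-5; Student's t-test.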

A short description of series [7]: Drug concentration in ICR mouse brain at 10 mg/kg, iv after 1 hr by LC-MS/MS analysis. To be noted: in vivo. It is filed as ADME, organism-based. The gist of the method: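 ICR mice received a single intravenous dose of 10 mg/kg. Brain homogenates taken at 1 h post-dose were assayed for compound level and for LMP2 activity.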

The structures appear in SMILES notation. pIC50: −log10 of the molar value. Calls of active or inactive are those of the source. No cut-off for these calls is given here.

Sequence of Proteasome subunit beta type-9 (Mus musculus) (P28076 whole entry, looked up): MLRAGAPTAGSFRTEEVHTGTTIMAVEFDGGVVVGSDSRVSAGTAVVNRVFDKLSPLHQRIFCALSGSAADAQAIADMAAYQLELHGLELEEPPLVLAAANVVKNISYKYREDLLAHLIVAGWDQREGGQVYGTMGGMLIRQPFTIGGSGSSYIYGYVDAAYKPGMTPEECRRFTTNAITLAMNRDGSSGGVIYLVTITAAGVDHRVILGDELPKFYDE

Regarding `C[C@]1(C(=O)[C@H](Cc2ccccc2)NC(=O)[C@@H]2Cc3ccc(cc3)OCCCCCCCC(=O)N3CCC[C@H]3C(=O)N2)CO1`, the result in the series with Mus musculus [1] and in the series with Mus musculus [6] was Active. In addition, the negative-log IC50 (pIC50) in series [2] is 5.08. The inhibition result in series [3] and in series [4] was “Active” throughout. Also, in the series listed under Homo sapiens, the Ratio IC50 stood at 3.3. Also, the Activity entry in series [5] is reported as “Non-Toxic”. The same compound had a Ct in series [7] of 3.5 pmol/g.

For orientation: pIC50 means the IC50 on a negative log10 scale, so that one unit is a factor of ten. Read a high pIC50 as a low IC50.
